According to ChEMBL document CHEMBL4177560, “Functional evaluation of synthetic flavonoids and chalcones for potential antiviral and anticancer properties” (Bioorg Med Chem Lett, 2017):
Converted amounts (≈) assume the structure as drawn. The source made the active and inactive calls. No cut-off for these calls is given here.

Columns and labels:
[1] = target: Serine/threonine-protein kinase mTOR (Homo sapiens) (UniProt P42345); test: Inhibition of mTOR signaling pathway in human Huh7.5 cells infected with FLAG-tagged HCV genotype 2a JFH-1 assessed as reduction in ratio of viral NS3 to cellular GAPDH protein level up to 50 uM after 72 hrs by Western blot analysis; assay type: cell-based
In short: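 Huh7.5 cells were infected with genotype 2a JFH1-FLAG and co-treated at up to 50 μM for 72 h. NS3 and GAPDH were read by Western blot, and the NS3:GAPDH ratio was expressed relative to DMSO-treated cells.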

[2] = target: Serine/threonine-protein kinase mTOR (Homo sapiens) (UniProt P42345); test: Inhibition of mTOR signaling pathway (unknown origin) in sub-genomic replicon 2A cells assessed as reduction in ratio of viral NS3 to cellular GAPDH protein level at 10 uM after 72 hrs by Western blot analysis
In short: (§1)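 SGR2a (genotype 2a) or GS5 (genotype 1b) replicon cells were treated for 72 h, either at a single 10 μM dose or at increasing concentrations. Extracted proteins were blotted for NS3 and GAPDH, and blots plus repeats were quantified densitometrically as NS3:GAPDH ratio versus DMSO control (100%).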

[3] = target: Serine/threonine-protein kinase mTOR (Homo sapiens) (UniProt P42345); test: Inhibition of mTOR signaling pathway in human GS5 cells infected with HCV genotype 1b assessed as reduction in ratio of viral NS3 to cellular GAPDH protein level at 10 uM after 72 hrs by Western blot analysis; assay type: cell-based; in short: as §1
[4] = test system: MCF7; test: Inhibition of estradiol-induced proliferation in human MCF7 cells after 72 hrs by Cell-titer-Glo assay; assay type: functional, cell-based; settings: MCF7, 72 h
[5] = test system: Ishikawa; test: Inhibition of estradiol-induced proliferation in human Ishikawa cells after 72 hrs by Cell-titer-Glo assay; assay type: functional, cell-based
[6] = test system: MDA-MB-231; test: Inhibition of estradiol-induced proliferation in human MDA-MB-231 cells after 72 hrs by Cell-titer-Glo assay; assay type: functional, cell-based; settings: MDA-MB-231, 72 h
[7] = target: Serine/threonine-protein kinase mTOR (Homo sapiens) (UniProt P42345); test: Inhibition of mTOR signaling pathway (unknown origin) in human GS5 cells infected with HCV genotype 1b assessed as reduction in ratio of viral NS3 to cellular GAPDH protein level at 0.5 to 1 uM after 72 hrs by Western blot analysis relative to control; assay type: cell-based; in short: as §1
[8] = target: Serine/threonine-protein kinase mTOR (Homo sapiens) (UniProt P42345); test: Inhibition of mTOR signaling pathway (unknown origin) in sub-genomic replicon 2A cells assessed as reduction in ratio of viral NS3 to cellular GAPDH protein level at 0.5 to 1 uM after 72 hrs by Western blot analysis relative to control; in short: as §1
[9] = test system: Hepatitis C virus; test: Antiviral activity against HCV genotype 1b infected in human GS5 cells assessed as reduction in viral RNA level at 0.1 to 10 uM after 72 hrs by qPCR analysis; assay type: functional, organism-based; settings: Hepacivirus hominis
In short: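 GS5 genotype 1b replicon cells were treated for 72 h across 0.1–10 μM. Total RNA was extracted, and HCV RNA and GAPDH mRNA were quantified by qPCR with HCV-specific primers.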

[10] = test system: Hepatitis C virus; test: Antiviral activity against HCV genotype 2a infected in human Huh7.5 cells electroporated with viral RNA assessed as […] reduction in ratio of viral NS3 to cellular GAPDH protein level up to 50 uM after 72 hrs by Western blot analysis; settings: Hepacivirus hominis
[11] = test system: Hepatitis C virus; test: Antiviral activity against HCV genotype 2a infected in human Huh7.5 cells assessed as reduction in viral RNA level at 0.1 to 10 uM after 72 hrs by qPCR analysis; assay type: functional, organism-based; settings: Hepacivirus hominis
[12] = target: Serine/threonine-protein kinase mTOR (Homo sapiens) (UniProt P42345); test: Inhibition of mTOR signaling pathway (unknown origin) in sub-genomic replicon 2A cells assessed as reduction in ratio of viral NS3 to cellular GAPDH protein level at 5 uM after 72 hrs by Western blot analysis relative to control; in short: as §1
[13] = target: Serine/threonine-protein kinase mTOR (Homo sapiens) (UniProt P42345); test: Inhibition of mTOR signaling pathway (unknown origin) in sub-genomic replicon 2A cells assessed as reduction in ratio of phosphorylated rps6 protein level to rps6 protein level after 72 hrs by Western blot analysis
In short: (§2)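 SGR2a replicon cells were incubated with increasing compound concentrations for 72 h. Western blots were run for total rps6, phospho-rps6, phospho-S6K1 and GAPDH, and blots plus repeats were quantified as p-rps6 relative to GAPDH or to total rps6.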

[14] = target: Serine/threonine-protein kinase mTOR (Homo sapiens) (UniProt P42345); test: Inhibition of mTOR signaling pathway (unknown origin) in human GS5 cells infected with HCV genotype 1b assessed as reduction in ratio of viral NS3 to cellular GAPDH protein level at 5 uM after 72 hrs by Western blot analysis relative to control; assay type: cell-based; in short: as §1
[15] = target: Serine/threonine-protein kinase mTOR (Homo sapiens) (UniProt P42345); test: Inhibition of mTOR signaling pathway (unknown origin) in sub-genomic replicon 2A cells assessed as reduction in ratio of phosphorylated rps6 protein level to rps6 protein level at 0.5 to 10 uM after 72 hrs by Western blot analysis relative to control; in short: as §2
[16] = target: Serine/threonine-protein kinase mTOR (Homo sapiens) (UniProt P42345); test: Inhibition of mTOR signaling pathway in human Huh7.5 cells assessed as reduction in S6K1 levels at 0.5 to 10 uM after 72 hrs by Western blot analysis; assay type: cell-based
In short: (§3)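 Naïve, HCV-free Huh7.5 cells were incubated with increasing compound concentrations. Western blot analysis covered phospho-rps6, total rps6, S6K1 and actin.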

[17] = target: Serine/threonine-protein kinase mTOR (Homo sapiens) (UniProt P42345); test: Inhibition of mTOR signaling pathway in human Huh7.5 cells assessed as reduction in rps6 protein levels at 0.5 to 10 uM after 72 hrs by Western blot analysis; assay type: cell-based; in short: as §3
[18] = target: Serine/threonine-protein kinase mTOR (Homo sapiens) (UniProt P42345); test: Inhibition of mTOR signaling pathway (unknown origin) in sub-genomic replicon 2A cells assessed as reduction in ratio of phosphorylated S6K1 protein level at 0.1 uM after 72 hrs by Western blot analysis; in short: as §2

Question: Which inhibition [1] does the source give for `COc1cc(-c2oc3c([N+](=O)[O-])cc(C)cc3c(=O)c2O)cc(OC)c1OC` here?
Answer: inactive

Question: For `CCCCCc1c(OC)cc(OC)c(C(=O)C#Cc2cc(OC)c(OC)c(OC)c2)c1O`, which inhibition [2] is on record?
Answer: Active

Question: What about the inhibition [3] of the same molecule?
Answer: Active

Question: And the inhibition [1]?
Answer: inactive

Question: What does the source list for `Cl.O=C(c1ccc(OCCN2CCCCC2)cc1)c1c(-c2ccc(O)cc2)sc2cc(O)ccc12` [RALOXIFENE HYDROCHLORIDE]?
Answer: IC50 [4]: 0.98 µg/mL; IC50 [5]: 10.5 µg/mL; IC50 [6]: 11.2 µg/mL

Question: With `COc1cc(O)c(C(=O)C#Cc2cc(OC)c(OC)c(OC)c2)c(OC)c1` as the molecule, how does the inhibition [2] read?
Answer: Active

Question: And the inhibition [3]?
Answer: Active

Question: And the inhibition [7]?
Answer: inactive

Question: What about the inhibition [8] of the same molecule?
Answer: inactive

Question: What about the Activity [9] of the same molecule?
Answer: inactive

Question: What about the Activity [10] of the same molecule?
Answer: inactive

Question: What about the Activity [11] of the same molecule?
Answer: Active

Question: What about the inhibition [12] of the same molecule?
Answer: 50%

Question: And the inhibition [13]?
Answer: Active

Question: And the inhibition [1]?
Answer: Active

Question: And the inhibition [14]?
Answer: 50%

Question: How did the inhibition [2] turn out when `COc1cc(C#CC(=O)c2cc(Cl)cc(Cl)c2O)cc(OC)c1OC` was run?
Answer: Active

Question: What about the inhibition [3] of the same molecule?
Answer: Active

Question: What about the inhibition [1] of the same molecule?
Answer: Active

Question: For `COc1ccc(C#CC(=O)c2cc(C)cc([N+](=O)[O-])c2O)cc1OC`, which IC50 [4] is on record?
Answer: 2.24 µg/mL (≈ 6.56 µM)

Question: And the inhibition [2]?
Answer: Active

Question: And the inhibition [3]?
Answer: Active

Question: What about the Activity [10] of the same molecule?
Answer: inactive

Question: And the IC50 [5]?
Answer: 1.43 µg/mL (≈ 4.19 µM)

Question: What about the inhibition [1] of the same molecule?
Answer: Active

Question: What about the IC50 [6] of the same molecule?
Answer: 0.99 µg/mL (≈ 2.9 µM)

Question: `COc1ccc(-c2cc(=O)c3cc(Br)cc(Br)c3o2)cc1OC` was tested. Which inhibition [1] did it give?
Answer: inactive

Question: How did the inhibition [1] turn out when `COc1cc(-c2cc(=O)c3cc(Cl)cc(Cl)c3o2)cc(OC)c1OC` was run?
Answer: inactive

Question: `COc1cc(OC)c(C(=O)C#Cc2cc(OC)c(OC)c(OC)c2)c(O)c1C` was tested. Which inhibition [2] did it give?
Answer: Active

Question: And the inhibition [3]?
Answer: Active

Question: What about the inhibition [1] of the same molecule?
Answer: Active

Question: `COc1cc(-c2oc3c(Cl)cc(Cl)cc3c(=O)c2O)cc(OC)c1OC` was tested. Which inhibition [1] did it give?
Answer: inactive

Question: Which inhibition [1] does the source give for `COc1ccc(-c2cc(=O)c3cc(C)cc([N+](=O)[O-])c3o2)cc1OC` here?
Answer: inactive

Question: How did the IC50 [4] turn out when `CC/C(=C(\c1ccc(O)cc1)c1ccc(OCCN(C)C)cc1)c1ccccc1` [AFIMOXIFENE] was run?
Answer: 0.95 µg/mL (≈ 2.45 µM)

Question: How did the IC50 [4] turn out when `COc1ccc(C#CC(=O)c2cc(Cl)cc(Cl)c2O)cc1OC` was run?
Answer: 3.3 µg/mL (≈ 9.4 µM)

Question: What about the inhibition [2] of the same molecule?
Answer: Active

Question: And the inhibition [3]?
Answer: Active

Question: And the inhibition [7]?
Answer: inactive

Question: What about the inhibition [8] of the same molecule?
Answer: inactive

Question: And the Activity [10]?
Answer: inactive

Question: What about the inhibition [12] of the same molecule?
Answer: Active

Question: And the IC50 [5]?
Answer: 5.85 µg/mL (≈ 16.7 µM)

Question: What about the inhibition [1] of the same molecule?
Answer: Active

Question: And the inhibition [14]?
Answer: Active

Question: What about the IC50 [6] of the same molecule?
Answer: 1.98 µg/mL (≈ 5.64 µM)

Question: With `COc1ccc(-c2oc3c(Br)cc(Br)cc3c(=O)c2O)cc1OC` as the molecule, how does the inhibition [1] read?
Answer: inactive

Question: How did the inhibition [2] turn out when `COc1ccc(C#CC(=O)c2cc(Br)cc(Br)c2O)cc1OC` was run?
Answer: Active

Question: And the inhibition [3]?
Answer: Active

Question: And the inhibition [7]?
Answer: inactive

Question: And the inhibition [8]?
Answer: inactive

Question: And the Activity [10]?
Answer: inactive

Question: And the Activity [11]?
Answer: Active

Question: And the inhibition [15]?
Answer: 50%

Question: And the inhibition [16]?
Answer: Active

Question: What about the inhibition [12] of the same molecule?
Answer: 50%

Question: What about the inhibition [17] of the same molecule?
Answer: Active

Question: What about the inhibition [1] of the same molecule?
Answer: Active

Question: And the inhibition [14]?
Answer: 50%

Question: And the inhibition [18]?
Answer: Active

Question: How did the inhibition [1] turn out when `COc1cc(-c2cc(=O)c3cc(C)cc([N+](=O)[O-])c3o2)cc(OC)c1OC` was run?
Answer: inactive

Question: Which results are given for `COc1ccc(-c2oc3c(Cl)cc(Cl)cc3c(=O)c2O)cc1OC`?
Answer: IC50 [4]: > 36.7 µg/mL; IC50 [5]: > 36.7 µg/mL; inhibition [1]: inactive; IC50 [6]: > 36.7 µg/mL

Question: Which IC50 [4] does the source give for `COc1ccc(-c2oc3c([N+](=O)[O-])cc(C)cc3c(=O)c2O)cc1OC` here?
Answer: > 35.7 µg/mL

Question: And the IC50 [5]?
Answer: > 35.7 µg/mL

Question: What about the inhibition [1] of the same molecule?
Answer: inactive

Question: What about the IC50 [6] of the same molecule?
Answer: > 35.7 µg/mL

Question: `COc1cc(-c2oc3c(Br)cc(Br)cc3c(=O)c2O)cc(OC)c1OC` was tested. Which inhibition [1] did it give?
Answer: inactive
